Laboratory results from ChEMBL document CHEMBL4715770, “Inhibition of Low Molecular Weight Protein Tyrosine Phosphatase by an Induced-Fit Mechanism” (J Med Chem, 2016).

Key:
[1] = Inhibition of His-tagged PTP-H1 (unknown origin) expressed in Escherichia coli BL21 cells using para-nitrophenyl phosphate as substrate incubated for 5 to 10 mins by microplate reader based spectrophotometric analysis; set-up: species or system Homo sapiens
Procedure, shortened: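 Enzyme at 5-20 nM was added to substrate plus a range of inhibitor concentrations and run 5-10 min at room temperature. Quenched with 5N NaOH and p-nitrophenol read at 405 nm (ε 18,000 M-1cm-1), with a no-enzyme background correction. IC50 from curve fitting.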

[2] = molecular target: T1, Tyrosine-protein phosphatase non-receptor type 12 (Homo sapiens, UniProt Q05209); experiment: Inhibition of His-tagged PTP-PEST (unknown origin) expressed in Escherichia coli BL21 cells using para-nitrophenyl phosphate as substrate incubated for 5 to 10 mins by microplate reader based spectrophotometric analysis
T1 sequence (Q05209 whole entry): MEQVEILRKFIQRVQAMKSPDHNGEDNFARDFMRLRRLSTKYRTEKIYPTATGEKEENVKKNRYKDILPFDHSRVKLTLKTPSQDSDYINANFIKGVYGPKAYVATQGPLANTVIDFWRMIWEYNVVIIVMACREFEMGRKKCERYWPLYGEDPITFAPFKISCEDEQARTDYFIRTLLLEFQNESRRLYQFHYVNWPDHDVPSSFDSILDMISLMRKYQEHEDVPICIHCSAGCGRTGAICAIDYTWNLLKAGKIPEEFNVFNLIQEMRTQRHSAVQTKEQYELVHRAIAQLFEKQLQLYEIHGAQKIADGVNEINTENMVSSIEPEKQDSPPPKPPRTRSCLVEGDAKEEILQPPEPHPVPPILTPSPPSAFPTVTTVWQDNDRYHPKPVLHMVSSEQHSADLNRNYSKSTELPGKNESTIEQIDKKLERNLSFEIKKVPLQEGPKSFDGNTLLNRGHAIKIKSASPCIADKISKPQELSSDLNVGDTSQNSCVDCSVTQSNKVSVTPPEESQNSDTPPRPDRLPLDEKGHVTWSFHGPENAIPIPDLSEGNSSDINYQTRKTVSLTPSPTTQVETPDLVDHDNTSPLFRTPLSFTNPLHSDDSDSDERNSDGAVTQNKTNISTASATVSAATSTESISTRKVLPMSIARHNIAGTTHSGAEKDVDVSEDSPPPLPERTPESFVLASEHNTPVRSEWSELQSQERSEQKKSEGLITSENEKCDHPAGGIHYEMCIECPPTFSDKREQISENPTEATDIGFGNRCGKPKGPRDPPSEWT

[3] = molecular target: Receptor-type tyrosine-protein phosphatase gamma (Homo sapiens, UniProt P23470); experiment: Inhibition of His-tagged PTPgamma (unknown origin) expressed in Escherichia coli BL21 cells using para-nitrophenyl phosphate as substrate incubated for 5 to 10 mins by microplate reader based spectrophotometric analysis
[4] = molecular target: T2, Dual specificity protein phosphatase 23 (Homo sapiens, UniProt Q9BVJ7); experiment: Inhibition of His-tagged VHZ (unknown origin) expressed in Escherichia coli BL21 cells using para-nitrophenyl phosphate as substrate incubated for 5 to 10 mins by microplate reader based spectrophotometric analysis
T2 sequence (Q9BVJ7 whole entry): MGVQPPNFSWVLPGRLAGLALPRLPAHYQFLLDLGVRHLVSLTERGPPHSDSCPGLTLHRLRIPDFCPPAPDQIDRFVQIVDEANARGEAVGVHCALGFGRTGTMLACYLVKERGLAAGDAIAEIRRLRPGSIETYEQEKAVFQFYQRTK

[5] = molecular target: T3, Dual specificity protein phosphatase 6 (Homo sapiens, UniProt Q16828); experiment: Inhibition of His-tagged MKP3 (unknown origin) expressed in Escherichia coli BL21 cells using para-nitrophenyl phosphate as substrate incubated for 5 to 10 mins by microplate reader based spectrophotometric analysis
T3 sequence (Q16828 whole entry): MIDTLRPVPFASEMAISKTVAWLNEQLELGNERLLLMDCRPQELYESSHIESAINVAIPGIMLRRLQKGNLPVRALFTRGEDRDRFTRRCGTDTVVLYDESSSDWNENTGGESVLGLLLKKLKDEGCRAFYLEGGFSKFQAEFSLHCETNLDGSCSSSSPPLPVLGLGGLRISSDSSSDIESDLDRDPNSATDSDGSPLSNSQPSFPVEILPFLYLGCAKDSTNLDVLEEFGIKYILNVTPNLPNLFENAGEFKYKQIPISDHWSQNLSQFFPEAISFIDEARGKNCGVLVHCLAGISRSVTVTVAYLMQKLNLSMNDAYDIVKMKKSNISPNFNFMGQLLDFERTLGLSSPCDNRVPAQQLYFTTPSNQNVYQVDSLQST

[6] = molecular target: Tyrosine-protein phosphatase non-receptor type 6 (Homo sapiens, UniProt P29350); experiment: Inhibition of His-tagged SHP1 (unknown origin) expressed in Escherichia coli BL21 cells using para-nitrophenyl phosphate as substrate incubated for 5 to 10 mins by microplate reader based spectrophotometric analysis
[7] = molecular target: Receptor-type tyrosine-protein phosphatase F (Homo sapiens, UniProt P10586); experiment: Inhibition of His-tagged LAR (unknown origin) expressed in Escherichia coli BL21 cells using para-nitrophenyl phosphate as substrate incubated for 5 to 10 mins by microplate reader based spectrophotometric analysis
[8] = molecular target: Dual specificity protein phosphatase 3 (Homo sapiens, UniProt P51452); experiment: Inhibition of His-tagged VHR (unknown origin) expressed in Escherichia coli BL21 cells using para-nitrophenyl phosphate as substrate incubated for 5 to 10 mins by microplate reader based spectrophotometric analysis
[9] = molecular target: T4, Dual specificity protein phosphatase CDC14A (Homo sapiens, UniProt Q9UNH5); experiment: Inhibition of His-tagged CDC14A (unknown origin) expressed in Escherichia coli BL21 cells using para-nitrophenyl phosphate as substrate incubated for 5 to 10 mins by microplate reader based spectrophotometric analysis
T4 sequence (Q9UNH5 whole entry): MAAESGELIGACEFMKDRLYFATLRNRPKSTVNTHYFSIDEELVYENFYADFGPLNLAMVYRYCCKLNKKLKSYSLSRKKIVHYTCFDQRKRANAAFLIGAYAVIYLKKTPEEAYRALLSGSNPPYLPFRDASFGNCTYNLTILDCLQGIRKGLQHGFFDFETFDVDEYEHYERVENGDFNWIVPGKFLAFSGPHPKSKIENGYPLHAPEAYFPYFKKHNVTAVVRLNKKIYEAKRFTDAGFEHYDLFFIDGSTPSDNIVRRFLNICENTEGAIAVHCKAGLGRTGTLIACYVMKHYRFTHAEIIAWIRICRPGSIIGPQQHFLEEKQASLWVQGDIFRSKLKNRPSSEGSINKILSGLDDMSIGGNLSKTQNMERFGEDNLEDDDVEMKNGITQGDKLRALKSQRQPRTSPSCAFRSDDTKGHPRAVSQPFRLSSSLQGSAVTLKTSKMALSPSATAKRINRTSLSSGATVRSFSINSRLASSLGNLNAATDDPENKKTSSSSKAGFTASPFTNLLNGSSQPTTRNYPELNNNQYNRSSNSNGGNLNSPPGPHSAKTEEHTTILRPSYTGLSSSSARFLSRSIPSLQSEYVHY

Chain of Receptor-type tyrosine-protein phosphatase gamma (P23470 whole entry): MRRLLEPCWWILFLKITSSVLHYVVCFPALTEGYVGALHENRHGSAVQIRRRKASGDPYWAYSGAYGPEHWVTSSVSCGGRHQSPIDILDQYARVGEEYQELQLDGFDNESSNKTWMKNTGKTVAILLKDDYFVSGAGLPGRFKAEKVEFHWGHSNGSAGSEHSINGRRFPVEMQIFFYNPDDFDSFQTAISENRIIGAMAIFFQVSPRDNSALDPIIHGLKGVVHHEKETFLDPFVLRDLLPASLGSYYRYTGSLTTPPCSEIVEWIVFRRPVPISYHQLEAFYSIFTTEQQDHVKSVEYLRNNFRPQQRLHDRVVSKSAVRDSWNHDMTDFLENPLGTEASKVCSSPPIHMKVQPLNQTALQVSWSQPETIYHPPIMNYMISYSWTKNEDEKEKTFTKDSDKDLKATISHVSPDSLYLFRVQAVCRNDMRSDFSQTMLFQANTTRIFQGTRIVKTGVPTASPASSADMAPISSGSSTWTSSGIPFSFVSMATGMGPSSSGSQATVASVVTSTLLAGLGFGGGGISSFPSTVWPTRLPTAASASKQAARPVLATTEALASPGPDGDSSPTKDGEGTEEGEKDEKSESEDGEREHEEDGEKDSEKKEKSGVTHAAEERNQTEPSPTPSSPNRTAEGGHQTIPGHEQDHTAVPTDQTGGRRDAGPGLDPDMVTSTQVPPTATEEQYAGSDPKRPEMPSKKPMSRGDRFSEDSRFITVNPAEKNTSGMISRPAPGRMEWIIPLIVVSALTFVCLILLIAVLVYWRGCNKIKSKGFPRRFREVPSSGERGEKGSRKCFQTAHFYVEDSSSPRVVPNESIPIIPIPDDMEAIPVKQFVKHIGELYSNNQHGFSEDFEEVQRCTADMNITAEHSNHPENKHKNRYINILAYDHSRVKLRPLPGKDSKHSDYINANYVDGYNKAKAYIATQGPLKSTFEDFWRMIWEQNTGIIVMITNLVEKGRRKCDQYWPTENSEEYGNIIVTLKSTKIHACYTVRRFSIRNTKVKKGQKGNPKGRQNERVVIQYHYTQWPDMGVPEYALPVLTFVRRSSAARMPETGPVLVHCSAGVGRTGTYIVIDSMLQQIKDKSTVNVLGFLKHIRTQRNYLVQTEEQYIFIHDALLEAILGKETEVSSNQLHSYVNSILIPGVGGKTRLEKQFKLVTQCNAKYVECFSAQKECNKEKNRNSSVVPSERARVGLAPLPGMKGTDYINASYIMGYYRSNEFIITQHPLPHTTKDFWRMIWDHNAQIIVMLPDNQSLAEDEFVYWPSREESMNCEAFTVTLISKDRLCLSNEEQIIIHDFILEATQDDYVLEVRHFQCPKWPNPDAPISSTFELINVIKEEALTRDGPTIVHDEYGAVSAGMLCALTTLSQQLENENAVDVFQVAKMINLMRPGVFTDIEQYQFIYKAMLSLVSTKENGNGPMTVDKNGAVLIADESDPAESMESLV
Chain of Receptor-type tyrosine-protein phosphatase F (P10586 whole entry): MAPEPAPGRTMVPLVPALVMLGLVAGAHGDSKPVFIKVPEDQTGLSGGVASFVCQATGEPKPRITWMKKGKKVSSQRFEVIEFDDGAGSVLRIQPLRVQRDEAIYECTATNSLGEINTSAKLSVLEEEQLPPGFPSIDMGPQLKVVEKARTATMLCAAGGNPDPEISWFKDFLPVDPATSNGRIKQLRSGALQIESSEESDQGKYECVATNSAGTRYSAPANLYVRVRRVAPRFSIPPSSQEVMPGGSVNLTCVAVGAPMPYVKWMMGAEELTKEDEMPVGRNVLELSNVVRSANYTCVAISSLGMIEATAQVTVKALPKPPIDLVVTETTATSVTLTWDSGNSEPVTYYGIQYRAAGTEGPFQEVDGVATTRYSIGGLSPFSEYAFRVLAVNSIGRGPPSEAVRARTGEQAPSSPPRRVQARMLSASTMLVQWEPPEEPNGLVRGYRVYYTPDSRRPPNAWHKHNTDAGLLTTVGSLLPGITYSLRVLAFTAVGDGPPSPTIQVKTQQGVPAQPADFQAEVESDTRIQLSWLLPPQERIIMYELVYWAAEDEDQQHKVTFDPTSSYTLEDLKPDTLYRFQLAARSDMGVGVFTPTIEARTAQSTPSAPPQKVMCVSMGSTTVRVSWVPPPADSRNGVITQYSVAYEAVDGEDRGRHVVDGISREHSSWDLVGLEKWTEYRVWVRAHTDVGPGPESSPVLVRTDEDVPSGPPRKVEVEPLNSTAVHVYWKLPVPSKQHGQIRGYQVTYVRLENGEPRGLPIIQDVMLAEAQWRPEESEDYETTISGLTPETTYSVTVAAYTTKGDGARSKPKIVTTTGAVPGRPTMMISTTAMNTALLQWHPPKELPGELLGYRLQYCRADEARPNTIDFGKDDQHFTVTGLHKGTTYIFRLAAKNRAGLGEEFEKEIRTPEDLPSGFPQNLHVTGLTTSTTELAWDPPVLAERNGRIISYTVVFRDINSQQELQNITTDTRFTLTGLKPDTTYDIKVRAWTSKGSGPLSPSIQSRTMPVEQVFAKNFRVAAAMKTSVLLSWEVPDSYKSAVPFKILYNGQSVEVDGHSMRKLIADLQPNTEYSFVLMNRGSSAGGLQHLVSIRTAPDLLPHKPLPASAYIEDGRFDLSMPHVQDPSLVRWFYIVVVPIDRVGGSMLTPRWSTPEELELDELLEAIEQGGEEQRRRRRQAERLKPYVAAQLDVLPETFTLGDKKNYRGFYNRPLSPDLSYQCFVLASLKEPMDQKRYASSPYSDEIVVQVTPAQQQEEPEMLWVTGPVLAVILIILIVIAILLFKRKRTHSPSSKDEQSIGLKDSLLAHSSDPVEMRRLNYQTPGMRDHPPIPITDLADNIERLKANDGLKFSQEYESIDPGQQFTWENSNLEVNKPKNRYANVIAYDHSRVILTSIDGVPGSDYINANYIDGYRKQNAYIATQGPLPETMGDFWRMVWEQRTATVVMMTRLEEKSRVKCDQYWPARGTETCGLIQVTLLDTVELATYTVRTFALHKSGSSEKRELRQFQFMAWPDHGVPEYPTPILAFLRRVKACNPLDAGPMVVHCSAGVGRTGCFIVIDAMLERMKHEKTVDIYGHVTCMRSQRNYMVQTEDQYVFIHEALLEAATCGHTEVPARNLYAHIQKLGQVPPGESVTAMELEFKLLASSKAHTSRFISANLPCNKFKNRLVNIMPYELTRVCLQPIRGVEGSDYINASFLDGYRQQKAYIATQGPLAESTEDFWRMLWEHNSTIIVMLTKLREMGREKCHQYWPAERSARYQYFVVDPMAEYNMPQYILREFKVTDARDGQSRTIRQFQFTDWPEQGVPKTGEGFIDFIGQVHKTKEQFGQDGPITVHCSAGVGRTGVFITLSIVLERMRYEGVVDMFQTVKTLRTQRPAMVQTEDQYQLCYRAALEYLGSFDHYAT
Chain of Tyrosine-protein phosphatase non-receptor type 6 (P29350 whole entry): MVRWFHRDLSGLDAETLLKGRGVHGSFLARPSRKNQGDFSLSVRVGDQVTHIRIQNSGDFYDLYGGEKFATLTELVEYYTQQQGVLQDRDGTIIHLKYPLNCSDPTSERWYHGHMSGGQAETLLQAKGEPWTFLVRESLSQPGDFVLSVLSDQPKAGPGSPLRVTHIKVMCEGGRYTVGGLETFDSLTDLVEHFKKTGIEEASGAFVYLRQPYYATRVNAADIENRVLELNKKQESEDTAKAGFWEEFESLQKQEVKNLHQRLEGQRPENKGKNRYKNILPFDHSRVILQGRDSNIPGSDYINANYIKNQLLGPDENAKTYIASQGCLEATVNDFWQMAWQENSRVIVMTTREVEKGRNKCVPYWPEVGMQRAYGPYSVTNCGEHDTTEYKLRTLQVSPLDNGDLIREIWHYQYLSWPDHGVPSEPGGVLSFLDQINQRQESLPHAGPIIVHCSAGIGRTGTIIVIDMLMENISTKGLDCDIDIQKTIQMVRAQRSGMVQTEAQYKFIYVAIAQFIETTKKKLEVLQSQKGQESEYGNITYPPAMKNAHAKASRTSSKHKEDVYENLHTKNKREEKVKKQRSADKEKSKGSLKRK
Chain of Dual specificity protein phosphatase 3 (P51452 whole entry): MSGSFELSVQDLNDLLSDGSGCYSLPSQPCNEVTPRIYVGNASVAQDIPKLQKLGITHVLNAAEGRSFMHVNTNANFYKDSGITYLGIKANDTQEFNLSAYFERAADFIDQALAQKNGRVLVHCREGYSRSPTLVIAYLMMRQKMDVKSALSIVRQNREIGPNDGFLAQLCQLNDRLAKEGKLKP

SMILES | IC50 [1] [µM] | IC50 [2] [µM] | IC50 [3] [µM] | IC50 [4] [µM] | IC50 [5] [µM] | IC50 [6] [µM] | IC50 [7] [µM] | IC50 [8] [µM] | IC50 [9] [µM]
O=C(Nc1nc2ccc([N+](=O)[O-])cc2s1)C(c1ccccc1)S(=O)(=O)O (configuration not stated) | > 100 | > 100 | > 100 | > 100 | > 100 | > 100 | > 100 | > 100 | > 100
Cc1c(Br)cc(NC(=O)C(c2ccccc2)S(=O)(=O)O)cc1Br (configuration not stated) | > 200 |  | > 200 | > 200 | > 200 | > 200 | > 200 | > 200 | > 200
O=C(Nc1ccc(-n2ccnc2)cc1)C(c1ccccc1)S(=O)(=O)O (configuration not stated) | > 100 | > 100 | > 100 | > 100 | > 100 | > 100 | > 100 | > 100 | > 100
O=C(Nc1cc(C(F)(F)F)cc(C(F)(F)F)c1)C(c1ccccc1)S(=O)(=O)O (configuration not stated) | > 200 | 66.9 | > 200 | > 200 | > 200 | > 200 | > 200 | > 200 | > 200
O=C(Nc1ccc(OCc2ccccc2)c(Cl)c1)C(c1ccccc1)S(=O)(=O)O (configuration not stated) | > 200 |  | > 200 | > 200 | > 200 | > 200 | > 200 |  | > 200
